In ChEMBL document CHEMBL4304756, “Second-Generation Tryptamine Derivatives Potently Sensitize Colistin Resistant Bacteria to Colistin” (ACS Med Chem Lett, 2019):
Calls of active or inactive are those of the source. No cut-off for these calls is given here.

Tests used:
[1] = test system: Acinetobacter baumannii; assay: Potentiation of colistin-induced antibacterial activity against Acinetobacter baumannii 17978 assessed as colistin MIC at 50 uM incubated for 16 hrs by broth microdilution method (reference value: 2 ug/ml); assay type: functional; details: Acinetobacter baumannii, 17978, 16 h
[2] = test system: Klebsiella pneumoniae; assay: Potentiation of colistin-induced antibacterial activity against Klebsiella pneumoniae 2210291 assessed as colistin MIC at 50 uM incubated for 16 hrs by broth microdilution method (reference value: 1 ug/ml); assay type: functional; details: Klebsiella pneumoniae, 2210291, 16 h
[3] = test system: Klebsiella pneumoniae; assay: Potentiation of colistin-induced antibacterial activity against Klebsiella pneumoniae 2210291 harbouring mcr-1 gene assessed as colistin MIC at 50 uM incubated for 16 hrs by broth microdilution method (reference value: 16 ug/ml); assay type: functional; details: Klebsiella pneumoniae, 2210291, 16 h
[4] = test system: Escherichia coli; assay: Potentiation of colistin-induced antibacterial activity against Escherichia coli YD626 harbouring mcr-1 gene assessed as colistin MIC at 50 uM incubated for 16 hrs by broth microdilution method (reference value: 8 ug/ml); assay type: functional; details: YD626, 16 h
[5] = test system: Acinetobacter baumannii; assay: Potentiation of colistin-induced antibacterial activity against Acinetobacter baumannii 17978 harbouring mcr-1 gene assessed as colistin MIC at 50 uM incubated for 16 hrs by broth microdilution method (reference value: 16 ug/ml); assay type: functional; details: Acinetobacter baumannii, 17978, 16 h
[6] = test system: Escherichia coli; assay: Potentiation of colistin-induced antibacterial activity against Escherichia coli YD626 assessed as colistin MIC at 50 uM incubated for 16 hrs by broth microdilution method (reference value: 1 ug/ml); assay type: functional; details: YD626, 16 h
[7] = test system: Klebsiella pneumoniae; assay: Potentiation of colistin-induced antibacterial activity against Klebsiella pneumoniae 2210291 harbouring mcr-1 gene assessed as reduction in colistin MIC at 15 uM incubated for 16 hrs by broth microdilution method; assay type: functional, organism-based
How it was run: (§1)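 For the dose-response, colistin MIC was measured against mcr-1 plasmid-bearing E. coli, K. pneumoniae and A. baumannii while the adjuvant concentration was lowered stepwise (30, 15 μM, down to 5 μM). The aim was to find where the MIC rose above the 2 μg/mL CLSI susceptibility breakpoint.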

[8] = test system: Acinetobacter baumannii; assay: Potentiation of colistin-induced antibacterial activity against Acinetobacter baumannii 17978 harbouring mcr-1 gene assessed as reduction in colistin MIC at 15 uM incubated for 16 hrs by broth microdilution method; assay type: functional, organism-based; how it was run: as §1
[9] = Cytotoxicity against mouse 4T1 cells assessed as reduction in cell viability incubated for 18 hrs by MTT assay; assay type: cell-based
How it was run: (§2)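 4T1 mouse mammary tumor cells exposed to compound for 18 h, alone or together with colistin at 1 μg/mL. Medium then aspirated and replaced with 0.5 mg/mL MTT in culture medium for colorimetric viability read-out. CT50 taken as the concentration giving 50% cell viability.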

[10] = test system: Escherichia coli; assay: Potentiation of colistin-induced antibacterial activity against Escherichia coli YD626 harbouring mcr-1 gene assessed as reduction in colistin MIC at 15 uM incubated for 16 hrs by broth microdilution method; assay type: functional, organism-based; how it was run: as §1
[11] = Cytotoxicity against mouse 4T1 cells assessed as reduction in cell viability in presence of 1 ug/ml colistin incubated for 18 hrs by MTT assay; assay type: cell-based; how it was run: as §2

Row | SMILES | MIC [1] | MIC [2] | MIC [3] | MIC [4] | MIC [5] | MIC [6] | Activity [7] | Activity [8] | CC50 at 18 h [9] | Activity [10] | CC50 at 18 h [11]
1 | O=C(NCCc1c[nH]c2ccccc12)c1cc(Br)cc(Br)c1 | 1 µg/mL | 0.5 µg/mL | 4 µg/mL | 4 µg/mL | 4 µg/mL | 0.25 µg/mL | – | – | – | – | –
2 | O=C(NCCc1c[nH]c2ccc(Br)cc12)Nc1cc(Br)cc(Br)c1 | 0.5 µg/mL | 0.5 µg/mL | 2 µg/mL | 2 µg/mL | 2 µg/mL | 0.25 µg/mL | – | – | – | – | –
3 | O=C(Nc1cc(Br)cc(Br)c1)Nc1ccc2cc[nH]c2c1 | 2 µg/mL | 1 µg/mL | 16 µg/mL | 8 µg/mL | 16 µg/mL | 1 µg/mL | – | – | – | – | –
4 | O=C(NCCc1c[nH]c2ccc(Br)cc12)c1cc(C(F)(F)F)cc(C(F)(F)F)c1 | 0.5 µg/mL | 0.25 µg/mL | 8 µg/mL | 4 µg/mL | 8 µg/mL | 0.0625 µg/mL | – | – | – | – | –
5 | O=C(Nc1cc(Br)cc(Br)c1)Nc1ccc2[nH]ccc2c1 | 1 µg/mL | 1 µg/mL | 16 µg/mL | 8 µg/mL | 16 µg/mL | 1 µg/mL | – | – | – | – | –
6 | O=C(Nc1cc(C(F)(F)F)cc(C(F)(F)F)c1)Nc1ccc2[nH]ccc2c1 | 1 µg/mL | 0.5 µg/mL | 8 µg/mL | 4 µg/mL | 8 µg/mL | 0.5 µg/mL | – | – | – | – | –
7 | O=C(Nc1ccc(Cl)c(Cl)c1)Nc1ccc2[nH]ccc2c1 | 2 µg/mL | 1 µg/mL | 16 µg/mL | 8 µg/mL | 16 µg/mL | 0.5 µg/mL | – | – | – | – | –
8 | CCCCc1ccc(NC(=O)Nc2ccc3cc[nH]c3c2)cc1 | 2 µg/mL | 1 µg/mL | 16 µg/mL | 8 µg/mL | 8 µg/mL | 0.5 µg/mL | – | – | – | – | –
9 | O=C(Nc1cc(C(F)(F)F)cc(C(F)(F)F)c1)Nc1ccc2cc[nH]c2c1 | 1 µg/mL | 1 µg/mL | 16 µg/mL | 4 µg/mL | 8 µg/mL | 0.5 µg/mL | – | – | – | – | –
10 | O=C(Nc1cc(Cl)c(Br)c(Cl)c1)Nc1ccc2cc[nH]c2c1 | 2 µg/mL | 1 µg/mL | 16 µg/mL | 8 µg/mL | 16 µg/mL | 1 µg/mL | – | – | – | – | –
11 | O=C(NCc1c[nH]c2ccccc12)Nc1cc(Br)cc(Br)c1 | 1 µg/mL | 0.5 µg/mL | 16 µg/mL | 4 µg/mL | 8 µg/mL | 0.25 µg/mL | – | – | – | – | –
12 | O=C(NCCc1c[nH]c2ccccc12)c1ccc(Cl)c(Cl)c1 | 1 µg/mL | 0.5 µg/mL | 2 µg/mL | 2 µg/mL | 2 µg/mL | 0.5 µg/mL | – | – | – | – | –
13 | O=C(Nc1ccc(Cl)c(Cl)c1)Nc1ccc2cc[nH]c2c1 | 2 µg/mL | 1 µg/mL | 16 µg/mL | 8 µg/mL | 16 µg/mL | 1 µg/mL | – | – | – | – | –
14 | O=C(NCCc1c[nH]c2ccccc12)Nc1cc(C(F)(F)F)cc(C(F)(F)F)c1 | 0.125 µg/mL | 0.25 µg/mL | 1 µg/mL | 1 µg/mL | 0.5 µg/mL | 0.0313 µg/mL | Active | Active | 60.5 µM | Active | 61.8 µM
15 | O=C(NCCc1c[nH]c2ccccc12)Nc1cc(Cl)c(Br)c(Cl)c1 | 0.5 µg/mL | 0.5 µg/mL | 1 µg/mL | 1 µg/mL | 1 µg/mL | 0.125 µg/mL | Active | Active | – | Active | –
16 | CCCCc1ccc(C(=O)NCCc2c[nH]c3ccc(Br)cc23)cc1 | 0.5 µg/mL | 0.25 µg/mL | 4 µg/mL | 4 µg/mL | 4 µg/mL | 0.125 µg/mL | – | – | – | – | –
17 | O=C(NCCc1c[nH]c2ccc(Br)cc12)c1cc(Br)cc(Br)c1 | 1 µg/mL | 0.5 µg/mL | 4 µg/mL | 4 µg/mL | 4 µg/mL | 0.5 µg/mL | – | – | – | – | –
18 | O=C(NCCc1c[nH]c2ccc(Br)cc12)c1ccc(Cl)c(Cl)c1 | 0.5 µg/mL | 0.5 µg/mL | 1 µg/mL | 2 µg/mL | 1 µg/mL | 0.25 µg/mL | – | – | – | – | –
19 | CC(C)n1cc(-c2cccc(NC(=O)Nc3cc(Cl)c(Br)c(Cl)c3)c2)nc1N | – | – | – | – | – | – | – | – | 23.2 µM | – | 15.6 µM
20 | O=C(NCCc1c[nH]c2ccc(Br)cc12)Nc1cc(C(F)(F)F)cc(C(F)(F)F)c1 | 0.25 µg/mL | 0.5 µg/mL | 2 µg/mL | 4 µg/mL | 2 µg/mL | 0.0313 µg/mL | – | – | – | – | –
21 | O=C(NCCc1c[nH]c2ccccc12)c1cc(C(F)(F)F)cc(C(F)(F)F)c1 | 0.25 µg/mL | 0.25 µg/mL | 16 µg/mL | 4 µg/mL | 8 µg/mL | 0.0625 µg/mL | – | – | – | – | –
22 | O=C(Nc1cc(Cl)c(Br)c(Cl)c1)Nc1ccc2[nH]ccc2c1 | 1 µg/mL | 1 µg/mL | 16 µg/mL | 8 µg/mL | 8 µg/mL | 0.5 µg/mL | – | – | – | – | –
23 | CCCCc1ccc(NC(=O)Nc2ccc3[nH]ccc3c2)cc1 | 1 µg/mL | 0.5 µg/mL | 16 µg/mL | 8 µg/mL | 16 µg/mL | 0.5 µg/mL | – | – | – | – | –
24 | O=C(NCc1c[nH]c2ccccc12)Nc1ccc(Cl)c(Cl)c1 | 2 µg/mL | 0.5 µg/mL | 16 µg/mL | 4 µg/mL | 16 µg/mL | 0.5 µg/mL | – | – | – | – | –
25 | CCCCc1ccc(NC(=O)NCc2c[nH]c3ccccc23)cc1 | 2 µg/mL | 0.5 µg/mL | 16 µg/mL | 8 µg/mL | 16 µg/mL | 1 µg/mL | – | – | – | – | –
26 | O=C(NCc1c[nH]c2ccccc12)Nc1cc(C(F)(F)F)cc(C(F)(F)F)c1 | 0.125 µg/mL | 0.125 µg/mL | 1 µg/mL | 1 µg/mL | 1 µg/mL | 0.0313 µg/mL | – | – | – | – | –
27 | O=C(NCCc1c[nH]c2ccccc12)Nc1ccc(Cl)c(Cl)c1 | 0.5 µg/mL | 0.25 µg/mL | 0.5 µg/mL | 1 µg/mL | 0.5 µg/mL | 0.125 µg/mL | – | – | 117 µM | – | 105 µM
28 | CCCCc1ccc(C(=O)NCCc2c[nH]c3ccccc23)cc1 | 0.25 µg/mL | 0.125 µg/mL | 8 µg/mL | 4 µg/mL | 4 µg/mL | 0.0625 µg/mL | – | – | – | – | –
29 | CCCCc1ccc(NC(=O)NCCc2c[nH]c3ccccc23)cc1 | 2 µg/mL | 1 µg/mL | 16 µg/mL | 8 µg/mL | 16 µg/mL | 1 µg/mL | – | – | – | – | –
30 | O=C(NCc1c[nH]c2ccccc12)Nc1cc(Cl)c(Br)c(Cl)c1 | 1 µg/mL | 0.5 µg/mL | 8 µg/mL | 8 µg/mL | 8 µg/mL | 0.25 µg/mL | – | – | – | – | –
